The structures appear in SMILES notation.

For 22 molecules, IC50, ED50 and inhibition in vivo results are on record in ChEMBL document CHEMBL2021809, “Synthesis, biological evaluation and molecular modeling study of pyrazole and pyrazoline derivatives as selective COX-2 inhibitors and anti-inflammatory agents. Part 2” (Bioorg Med Chem, 2012).

Assay [1] addresses T1, Prostaglandin G/H synthase 1 (Ovis aries, UniProt P05979).
T1 sequence (P05979 whole entry): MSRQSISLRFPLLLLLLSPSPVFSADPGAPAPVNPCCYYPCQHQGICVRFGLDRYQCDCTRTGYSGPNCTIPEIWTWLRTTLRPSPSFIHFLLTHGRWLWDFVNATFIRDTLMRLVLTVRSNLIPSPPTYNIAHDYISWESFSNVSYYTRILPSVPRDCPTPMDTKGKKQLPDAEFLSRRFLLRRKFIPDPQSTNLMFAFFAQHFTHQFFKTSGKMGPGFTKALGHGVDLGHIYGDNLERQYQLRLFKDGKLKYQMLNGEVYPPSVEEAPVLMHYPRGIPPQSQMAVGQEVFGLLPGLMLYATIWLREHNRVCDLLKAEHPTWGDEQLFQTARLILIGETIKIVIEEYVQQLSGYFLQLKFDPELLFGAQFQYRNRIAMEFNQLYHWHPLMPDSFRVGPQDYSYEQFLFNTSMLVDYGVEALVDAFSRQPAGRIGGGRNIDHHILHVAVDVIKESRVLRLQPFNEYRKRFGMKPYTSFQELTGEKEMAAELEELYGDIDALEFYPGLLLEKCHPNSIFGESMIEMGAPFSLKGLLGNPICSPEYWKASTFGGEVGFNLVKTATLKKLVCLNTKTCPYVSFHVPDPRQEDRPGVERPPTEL
The experiment in a line: Inhibition of ovine COX1 by enzyme immuno assay.

In assay [2] the test system is Rattus norvegicus. The assay can be described thus: Antiinflammatory activity in ip dosed rat assessed as inhibition of carrageenan-induced foot paw edema measured after 2 hrs. It counts as functional. A general note: The carrageenan paw model is a standard test of acute inflammation.
Assay [3] deals with Rattus norvegicus. The assay can be described thus: Antiinflammatory activity in rat assessed as inhibition of carrageenan-induced foot paw edema at 200 mg/kg, ip measured after 2 hrs. It is filed as functional. The conditions noted are these: route intraperitoneal. A digest of the protocol:
(§1)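 Edema was induced in the rat paw with carrageenan. The read-out was percent reduction of edema at 2 h for each single dose. Test doses were 100 and 200 mg/kg. The reference agent was given at 50 and 100 mg/kg ip.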

Assay [4] deals with Rattus norvegicus. The experiment in a line: Antiinflammatory activity in rat assessed as inhibition of carrageenan-induced foot paw edema at 100 mg/kg, ip measured after 2 hrs. It is filed as functional. The conditions noted are these: route intraperitoneal. The procedure, abridged: as §1
Assay [5] deals with Rattus norvegicus. The assay can be described thus: Antiinflammatory activity in rat assessed as inhibition of carrageenan-induced foot paw edema at 50 mg/kg, ip measured after 2 hrs. It counts as functional. The conditions noted are these: route intraperitoneal. The procedure, abridged:
as §1

Regarding `FC(F)(F)c1[nH]nc(-c2ccc(Cl)cc2)c1Cc1ccccc1`, in assay [1], the IC50 is above 50 µM.

As for `COc1ccc(/C=C2\C(c3ccc(Cl)cc3)=NN=C2C(F)(F)F)cc1OC`, the ED50 with Rattus norvegicus [2] came to 298 µmol/kg. Further, the inhibition in vivo at 200 mg/kg in the assay with Rattus norvegicus [3] came out at 88.7%. The inhibition in vivo at 100 mg/kg with Rattus norvegicus [4] came to 42%. In addition, the IC50 in assay [1] was above 50 µM.

For `O=C(/C(=C/c1ccco1)C(=O)C(F)(F)F)c1ccc(Cl)cc1`, the 50% inhibitory concentration (IC50) in assay [1] was above 50 µM.

For `O=[N+]([O-])c1cccc(/C=C2\C(c3ccc(Cl)cc3)=NN=C2C(F)(F)F)c1`, the ED50 in the assay with Rattus norvegicus [2] came to 318 µmol/kg. For the same molecule, in the assay with Rattus norvegicus [3], the inhibition in vivo at 200 mg/kg was 84.5%. Also, in the assay with Rattus norvegicus [4], the inhibition in vivo at 100 mg/kg was determined as 37.6%. The half-inhibitory concentration (IC50) in assay [1] is above 50 µM.

Consider `COc1ccc(/C=C2\C(c3ccc(Cl)cc3)=NN=C2C(F)(F)F)cc1`, for which the ED50 in the assay with Rattus norvegicus [2] worked out at 405 µmol/kg. The inhibition in vivo at 200 mg/kg with Rattus norvegicus [3] was 69.1%. Also, the inhibition in vivo at 100 mg/kg with Rattus norvegicus [4] was determined as 33.4%. Moreover, in assay [1], the IC50 was above 50 µM.

`O=C(/C(=C/c1ccccc1O)C(=O)C(F)(F)F)c1ccc(Cl)cc1`: in assay [1], the 50% inhibitory concentration (IC50) was above 50 µM.

Turning to `FC(F)(F)c1nn(-c2ccccc2)c(-c2ccc(Cl)cc2)c1/C=N/c1ccc(Br)cc1`, the median effective dose (ED50) with Rattus norvegicus [2] was determined as 335 µmol/kg. In addition, the inhibition in vivo at 200 mg/kg in the assay with Rattus norvegicus [3] is 61.1%. The inhibition in vivo at 100 mg/kg in the assay on Rattus norvegicus [4] worked out at 25.2%. The half-maximal inhibitory concentration (IC50) in assay [1] was above 50 µM.

`COc1ccc(/C=C(/C(=O)c2ccc(Cl)cc2)C(=O)C(F)(F)F)cc1OC`: in the assay with Rattus norvegicus [2], the 50% effective dose (ED50) was determined as 321 µmol/kg. For the same molecule, in the assay with Rattus norvegicus [3], the inhibition in vivo at 200 mg/kg is 80.2%. The inhibition in vivo at 100 mg/kg with Rattus norvegicus [4] was 38.7%. Also, the IC50 in assay [1] is above 50 µM.

For the molecule `Cc1ccc(-c2cc(C(F)(F)F)nn2-c2ccc(S(N)(=O)=O)cc2)cc1` [CELECOXIB], the median effective dose (ED50) in the assay on Rattus norvegicus [2] stood at 185 µmol/kg. Besides, the inhibition in vivo at 100 mg/kg in the assay on Rattus norvegicus [4] came out at 83%. Moreover, in the assay with Rattus norvegicus [5], the inhibition in vivo at 50 mg/kg is 57%.

Consider `FC(F)(F)C1=NN=C(c2ccc(Cl)cc2)/C1=C\c1ccco1`, for which, in assay [1], the IC50 is above 50 µM.

On to `N#CC(C#N)=Cc1c(C(F)(F)F)nn(-c2ccccc2)c1-c1ccc(Cl)cc1`, for which the half-inhibitory concentration (IC50) in assay [1] was above 50 µM.

As to `O=C(/C(=C/c1ccc(O)cc1)C(=O)C(F)(F)F)c1ccc(Cl)cc1`, the ED50 in the assay on Rattus norvegicus [2] came out at 366 µmol/kg. The inhibition in vivo at 200 mg/kg with Rattus norvegicus [3] worked out at 78.9%. Further, in the assay on Rattus norvegicus [4], the inhibition in vivo at 100 mg/kg stood at 39.2%. In addition, in assay [1], the IC50 was above 50 µM.

In the case of `O=[N+]([O-])c1ccc(/N=C/c2c(C(F)(F)F)nn(-c3ccccc3)c2-c2ccc(Cl)cc2)cc1`, the median effective dose (ED50) with Rattus norvegicus [2] was 243 µmol/kg. The inhibition in vivo at 200 mg/kg with Rattus norvegicus [3] was found to be 86.7%. Also, the inhibition in vivo at 100 mg/kg in the assay on Rattus norvegicus [4] stood at 43.7%. In assay [1], the 50% inhibitory concentration (IC50) was above 50 µM.

In the case of `FC(F)(F)c1cc(/N=C/c2c(C(F)(F)F)nn(-c3ccccc3)c2-c2ccc(Cl)cc2)cc(C(F)(F)F)c1`, the 50% effective dose (ED50) in the assay with Rattus norvegicus [2] was determined as 170 µmol/kg. In the assay on Rattus norvegicus [3], the inhibition in vivo at 200 mg/kg worked out at 89.3%. The inhibition in vivo at 100 mg/kg in the assay with Rattus norvegicus [4] worked out at 52%. In assay [1], this molecule yielded a half-maximal inhibitory concentration (IC50) above 50 µM.

In turn, `Oc1ccccc1/C=C1\C(c2ccc(Cl)cc2)=NN=C1C(F)(F)F` came in with an IC50 in assay [1] above 50 µM.

On to `O=C(/C(=C/c1cccc([N+](=O)[O-])c1)C(=O)C(F)(F)F)c1ccc(Cl)cc1`, for which the ED50 with Rattus norvegicus [2] is 343 µmol/kg. Moreover, the inhibition in vivo at 200 mg/kg in the assay on Rattus norvegicus [3] was 80%. For the same molecule, the inhibition in vivo at 100 mg/kg with Rattus norvegicus [4] is 37.9%. The molecule further showed an IC50 in assay [1] above 50 µM.

`Cc1ccc(C2=NNC3(C2)C(=O)Nc2ccc(F)cc23)cc1` (centres undefined) displayed an IC50 in assay [1] above 50 µM.

For the molecule `Oc1ccc(/C=C2\C(c3ccc(Cl)cc3)=NN=C2C(F)(F)F)cc1`, the ED50 with Rattus norvegicus [2] was determined as 370 µmol/kg. In addition, the inhibition in vivo at 200 mg/kg in the assay on Rattus norvegicus [3] was 81.4%. In addition, in the assay with Rattus norvegicus [4], the inhibition in vivo at 100 mg/kg is 35.3%. In addition, the half-maximal inhibitory concentration (IC50) in assay [1] was above 50 µM.

As to `O=C1Nc2ccc(F)cc2C12CC(c1ccc(Br)cc1)=NN2` (centres undefined), in assay [1], the IC50 was above 50 µM.

`FC(F)(F)c1nn(-c2ccccc2)c(-c2ccc(Cl)cc2)c1/C=N/c1ccccc1Cl`: in assay [1], the IC50 is above 50 µM.

Take `O=C(O)Cc1ccccc1Nc1c(Cl)cccc1Cl` [DICLOFENAC SODIUM]: the median effective dose (ED50) in the assay on Rattus norvegicus [2] was 198 µmol/kg. Also, the inhibition in vivo at 100 mg/kg in the assay on Rattus norvegicus [4] worked out at 87.3%. The inhibition in vivo at 50 mg/kg in the assay with Rattus norvegicus [5] turned out to be 48.7%.

Consider `COc1ccc(/C=C(/C(=O)c2ccc(Cl)cc2)C(=O)C(F)(F)F)cc1`, for which the ED50 in the assay on Rattus norvegicus [2] worked out at 528 µmol/kg. In the assay on Rattus norvegicus [3], the inhibition in vivo at 200 mg/kg was found to be 52.4%. Moreover, in the assay on Rattus norvegicus [4], the inhibition in vivo at 100 mg/kg is 26.3%. The molecule further yielded an IC50 in assay [1] above 50 µM.

A word on the IC50: it is the point on the concentration scale where inhibition reaches its midpoint. A high value points to lower potency. As usually defined, the ED50 is the midpoint of the dose-response relation. A word on the inhibition in vivo: it is the relative decrease from the control value, in per cent.
